NPY-Y1 PAM-ag – potentiates or activates human NPY-Y1 receptor; NPY-Y1 expressing cells, potentiator/agonist activation; actives 0.37% (n = 220,000); activation, % at 3.6 µM; in the data active = activation above about 33%, passing the limit was not always enough;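 note: cells stimulated with NPY at EC10 then isoproterenol at EC100; 0% = low agonist plus stimulus and 100% = saturating agonist plus stimulus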
Target sequence (P25929 whole entry, looked up): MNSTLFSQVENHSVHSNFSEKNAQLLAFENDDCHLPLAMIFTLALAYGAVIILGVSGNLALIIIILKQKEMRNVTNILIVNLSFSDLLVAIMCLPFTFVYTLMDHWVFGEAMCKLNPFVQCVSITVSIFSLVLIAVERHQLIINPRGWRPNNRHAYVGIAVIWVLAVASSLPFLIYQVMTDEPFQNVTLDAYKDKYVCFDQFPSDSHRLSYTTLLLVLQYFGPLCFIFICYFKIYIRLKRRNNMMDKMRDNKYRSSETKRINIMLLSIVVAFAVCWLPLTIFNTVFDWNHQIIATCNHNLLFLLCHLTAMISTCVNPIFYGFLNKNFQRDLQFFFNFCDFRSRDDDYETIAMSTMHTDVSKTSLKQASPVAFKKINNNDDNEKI
NPY-Y1 antag – blocks the human neuropeptide Y Y1 receptor; actives 1% (n = 200,000); inhibition, % at 3.6 µM; HEK293-CNG Y1 cells, membrane potential fluorescence; NPY at EC95, then isoproterenol;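 active = inhibition above the campaign mean inhibition of all tested compounds plus 3 SD, cut at about 20% in these data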;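 note: 0% = DMSO wells given NPY plus isoproterenol and 100% = isoproterenol alone without NPY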
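Material: HEK293 Y1/CNG channel cell line; also added: NPY (25 nM), isoproterenol (1 µM), Ro 20-1724 (25 µM); doses: one concentration, 3.6 µM, in 0.4% DMSO; schedule: compound incubation 1 h at room temperature, readout 45 min post-stimulation; technique: membrane potential fluorescence; measure: fluorescence ratio normalized to % inhibition between controls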
S1P4 antagonist – blocks the human S1P4 receptor; O95977; S1P4-expressing cells, antagonist mode, reporter read-out; inhibition, % at 4.98 µM; actives 0.26% (n = 220,000); in the data active = inhibition above about 29%;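 note: 0% = wells stimulated with agonist and 100% = vehicle wells without agonist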
NPY-Y2 antag – antagonists of human neuropeptide Y receptor Y2 | P49146 | NPY-Y2 expressing cells, antagonist mode | inhibition, % at 2.7 µM | actives 0.99% (n = 140,000); in the data active = inhibition above about 17%;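 note: 0% = vehicle with agonist challenge and 100% = reference antagonist with challenge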
S1P4 agonist – agonists of human S1P4 receptor; S1P4-expressing cell line, agonist reporter assay; actives 0.35% (n = 220,000); activation, % at 4.98 µM; O95977; in the data active = activation above about 11%;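 note: 0% = DMSO vehicle and 100% = reference agonist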
NPY2 pot ag – potentiators or agonists of human neuropeptide Y receptor Y2; P49146; cells expressing NPY-Y2, potentiator/agonist read-out; activation, % at 3.6 µM; actives 0.45% (n = 220,000); in the data active = activation above about 27%;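 note: cells stimulated with NPY near EC25 plus isoproterenol at EC100; 0% = vehicle plus submaximal agonist and 100% = vehicle plus saturating agonist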
* = called active by the depositor. Compounds with a hit are over-represented: about 2.4% of the library has one in this group of screens.

For CN1CCC(Oc2ccc(Sc3ccccc3)cc2)CC1 the results were NPY-Y1 PAM-ag -17, NPY-Y1 antag 7, S1P4 antagonist -5, NPY-Y2 antag 8, S1P4 agonist -1 and NPY2 pot ag 8.
Screening O=C(C1CCC1)N1CCc2cc(S(=O)(=O)NCC3COc4ccccc4O3)ccc21 (centres undefined) returned NPY-Y1 PAM-ag -49, NPY-Y1 antag 24*, S1P4 antagonist -3, NPY-Y2 antag 20*, S1P4 agonist -1 and NPY2 pot ag -24.
For N#Cc1c(NC(=O)c2cccc(S(=O)(=O)Nc3ccc(C(=O)O)cc3)c2)sc2c1CCCC2 the results were NPY-Y1 PAM-ag 5, S1P4 antagonist 0, S1P4 agonist -1 and NPY2 pot ag -32.
For CNC(=O)CSc1nnc(-c2ccccn2)n1Cc1ccco1 the results were NPY-Y1 PAM-ag 16, S1P4 antagonist 4, S1P4 agonist -2 and NPY2 pot ag 21.
C(=C\c1ccccc1)/CSc1nnc(-c2ccccc2)n1Cc1ccco1 was read as NPY-Y1 PAM-ag -33, NPY-Y1 antag 21*, S1P4 antagonist 4, NPY-Y2 antag 25*, S1P4 agonist -2 and NPY2 pot ag -21.
COC(=O)CSc1nc(-c2ccccc2)cc(-c2ccco2)c1C#N was read as NPY-Y1 PAM-ag 8, NPY-Y1 antag 23*, S1P4 antagonist -30, NPY-Y2 antag 21*, S1P4 agonist -1 and NPY2 pot ag -22.
For O=C(c1ccccc1)c1nn(-c2ccccc2)c2nnc(Cc3ccccc3)c(=O)n12 the results were NPY-Y1 PAM-ag -128, NPY-Y1 antag 38*, S1P4 antagonist -13, NPY-Y2 antag 29*, S1P4 agonist 3 and NPY2 pot ag -53.
Screening COC(=O)c1cc(NC(=O)CC2SC(=Nc3ccccc3)N(CCc3c[nH]c4ccccc34)C2=O)cc(C(=O)OC)c1 (centres undefined) returned NPY-Y1 PAM-ag 47*, NPY-Y1 antag -8, S1P4 antagonist -2, NPY-Y2 antag -4, S1P4 agonist 0 and NPY2 pot ag 35*.
Screening CCOC(=O)c1c(NC(=O)C2COc3ccccc3O2)sc2c1CC(C)(C)NC2(C)C (centres undefined) returned NPY-Y1 PAM-ag -127, NPY-Y1 antag 45*, S1P4 antagonist 7, NPY-Y2 antag 21*, S1P4 agonist 3 and NPY2 pot ag -41.
Screening Cc1nn(-c2ccc(F)cc2)c(C)c1CN1CCN(CCC(C)C)C(CCO)C1 (centres undefined) returned NPY-Y1 PAM-ag 1, NPY-Y1 antag 0, S1P4 antagonist 14, S1P4 agonist 1 and NPY2 pot ag -21.
`Cc1ccc(OCCC(=O)O)cc1` gave NPY-Y1 PAM-ag -25, S1P4 antagonist 0, S1P4 agonist 0 and NPY2 pot ag -31.
`Cc1ccccc1NC(=S)N(Cc1cccs1)C1CCCCC1` gave NPY-Y1 PAM-ag 14, NPY-Y1 antag 1, S1P4 antagonist -23, S1P4 agonist 0 and NPY2 pot ag 3.
Screening COc1cccc(Nc2nc3ccccc3nc2NS(=O)(=O)c2cccs2)c1 returned NPY-Y1 PAM-ag 78*, NPY-Y1 antag -6, S1P4 antagonist -11, NPY-Y2 antag -2, S1P4 agonist 1 and NPY2 pot ag 43*.
`O=C(Nc1cccc(Cl)c1N1CCCC1)c1ccc([N+](=O)[O-])o1` gave NPY-Y1 PAM-ag 12, NPY-Y1 antag 5, S1P4 antagonist 19, S1P4 agonist 1 and NPY2 pot ag 5.
Screening c1csc(COc2ccccc2CNC2CCCCC2)c1 returned NPY-Y1 PAM-ag 9, NPY-Y1 antag 23*, S1P4 antagonist -8, NPY-Y2 antag 31*, S1P4 agonist 1 and NPY2 pot ag 14.
`CCOC(=O)c1cnc2ccc(OCC)cc2c1NCc1cccnc1` gave NPY-Y1 PAM-ag -42, NPY-Y1 antag 2, S1P4 antagonist -7, NPY-Y2 antag 2, S1P4 agonist 0 and NPY2 pot ag -4.
Screening COc1ccc2[nH]cc(C(=O)CNc3nc(C)cs3)c2c1 returned NPY-Y1 PAM-ag 48*, NPY-Y1 antag -18, S1P4 antagonist -7, NPY-Y2 antag -10, S1P4 agonist 0 and NPY2 pot ag 39*.
Screening CCO[C@@H]1OC(C(=O)O)=C[C@H](c2ccc(Br)cc2)[C@H]1CCCO returned NPY-Y1 PAM-ag 5, NPY-Y1 antag -2, S1P4 antagonist -10, S1P4 agonist -1 and NPY2 pot ag -7.
For CC(C)(C)c1ccc(Oc2ccc(NC(=O)c3ccco3)cn2)cc1 the results were NPY-Y1 PAM-ag 54*, S1P4 antagonist 9, S1P4 agonist 0 and NPY2 pot ag 58*.
Screening CCN(CC)S(=O)(=O)c1cc(C(=O)NCCN2CCOCC2)ccc1Cl returned NPY-Y1 PAM-ag -10, NPY-Y1 antag -2, S1P4 antagonist -7, S1P4 agonist 0 and NPY2 pot ag -4.
For CC(C)NC(=O)c1onc(CSc2ccccc2)c1C(=O)O the results were NPY-Y1 PAM-ag -33, NPY-Y1 antag 8, S1P4 antagonist 10, NPY-Y2 antag 5, S1P4 agonist -1 and NPY2 pot ag -9.
O=C(c1nn(Cc2ccccc2)c(=O)c2ccccc12)N1CCN(c2ccccn2)CC1 was read as NPY-Y1 PAM-ag -34, NPY-Y1 antag 46*, S1P4 antagonist 13, NPY-Y2 antag 20*, S1P4 agonist 0 and NPY2 pot ag -9.
For Cc1cc(C(C)(C)C)oc1C(=O)N(CC(=O)NC1CCCC1)Cc1ccccc1Cl the results were NPY-Y1 PAM-ag -31, NPY-Y1 antag 26*, S1P4 antagonist 6, NPY-Y2 antag 27*, S1P4 agonist -2 and NPY2 pot ag -20.
Screening COc1ccc(S(=O)(=O)N(Cc2ccccc2)Cc2nc(-c3ccccc3)no2)cc1 returned NPY-Y1 PAM-ag -31, NPY-Y1 antag 41*, S1P4 antagonist -6, NPY-Y2 antag 21*, S1P4 agonist 0 and NPY2 pot ag 2.
For CCOC(=O)C1(CCOc2ccccc2)CCN(Cc2ccc3c(c2)OCCO3)CC1 the results were NPY-Y1 PAM-ag -20, NPY-Y1 antag 21*, S1P4 antagonist -7, S1P4 agonist -2 and NPY2 pot ag -41.
Screening COc1ccccc1CNCc1cccc(Oc2ccccc2)c1 returned NPY-Y1 PAM-ag -10, NPY-Y1 antag 13, S1P4 antagonist 11, S1P4 agonist -1 and NPY2 pot ag -11.
For CC(=O)Nc1ccc2nc(-c3ccc(Br)o3)[nH]c2c1 the results were NPY-Y1 PAM-ag -12, NPY-Y1 antag 7, S1P4 antagonist -23, NPY-Y2 antag 2, S1P4 agonist 3 and NPY2 pot ag 4.
For COC(=O)c1nn(-c2ccccc2)c2nnc(Cc3ccc(C)cc3)c(=O)n12 the results were NPY-Y1 PAM-ag 0, NPY-Y1 antag 3, S1P4 antagonist 0, NPY-Y2 antag 1, S1P4 agonist 1 and NPY2 pot ag -2.

Source: PubChem
